Screens: PubChem, several laboratories
The entries come from a sample that favours hits as a whole.
CHOP inhibitor: inhibitors of CHOP promoter induction, primary screen, cell-based, unfolded protein response, luciferase reporter. inhibition, % at 10 µM. 3.8% of 220,000 active. AID 2732, 2010. CHO-K1 CHOP-promoter luciferase, tunicamycin-induced, 15-18 h;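 active = compounds that reduced the stress-induced luciferase reporter signal by more than about 70% of percent inhibition, limit read from the data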;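 also: 0% = tunicamycin plus vehicle and 100% = wells without tunicamycin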
XBP1 UPR activ: activators of adaptive XBP1 UPR arm, primary screen, cell-based, CHO-XBP1 luciferase reporter, luminescence, uHTS; IRE1-XBP1 UPR activation; percent of tunicamycin response, DMSO as zero; activation, % at 20 µM; 0.33% of 330,000 active;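 active = versus positive control, 20 µM dose yields 30% or more activation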;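 also: 100% = tunicamycin at 10 µg/mL and 0% = DMSO only wells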
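Signal: luciferase luminescence; Assay system: CHO-XBP1 luciferase reporter cells; Amount: one thousand reporter cells per well; Dosing: 20 µM single concentration, DMSO 1%; Benchmarks: high control tunicamycin 10 µg/mL final, low control DMSO vehicle only; Schedule: 6 h compound exposure at 37 °C, 5% CO2; Evaluation: percent activation relative to tunicamycin reference.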
NOD2 RIPK2 PPI: NOD2-RIPK2 binding disruptors in cells, primary screen, fluorescence, CHO cells, BLA complementation; Receptor-interacting serine/threonine-protein kinase 2 (Homo sapiens), O43353; CCF4 ratio; inhibition, % at 4.98 µM; 0.38% of 360,000 active; in the data active = inhibition above about 21%;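 also: 0% = vehicle only and 100% = reference blocker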
TLR9-MyD88 inh: inhibitors of TLR9-MyD88 association in cells, primary screen, cell-based, CHO, BLA complementation, fluorescence; CCF4 FRET ratio; 0.21% of 340,000 active; AID 504734, 2011; Toll-like receptor 9 (Homo sapiens) + Myeloid differentiation primary response protein …; inhibition, % at 4.98 µM;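 active = inhibition above the mean over all tested compounds plus 3 SD, cut at about 21% in these data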;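 also: 0% = DMSO only wells and 100% = clavulanate BLA inhibitor control wells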
TLR4-MyD88 BLA: inhibitors of TLR4-MyD88 association in cells, primary screen, cell-based, HeLa CL3-4, BLA complementation, FRET ratio; 0.18% of 200,000 active; Toll-like receptor 4 (Homo sapiens) + Myeloid differentiation primary response protein …; HeLa CL3-4 TLR4/MyD88 BLA complementation; inhibition, % at 8.4 µM; in the data active = inhibition above about 25%;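 also: 0% = vehicle and 100% = reference inhibitor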
CHOP UPR activ: activators of apoptotic CHOP UPR arm, primary screen, cell-based, CHO-CHOP luciferase reporter, luminescence, uHTS; UPR activation; percent of tunicamycin response over DMSO baseline; 0.34% of 330,000 active; activation, % at 10 µM;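 active = at 10 µM dose, activation of 40% or more, normalized to positive control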;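 also: 100% = tunicamycin at 10 µg/mL and 0% = DMSO alone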
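Test system: CHO CHOP reporter cells. Input: 500 CHO-CHOP cells per well. Medium: F12 with 10% FBS. Technique: luciferase luminescence. Measure: percent activation relative to tunicamycin control. Dosing: 10 µM compound, 0.5% DMSO. Timing: 16-18 h cell attachment, then 6 h compound exposure, 37 °C.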
* marks the source's active call; other numbers are inactive results; . = no result given.

SMILES	CHOP inhibitor	XBP1 UPR activ	NOD2 RIPK2 PPI	TLR9-MyD88 inh	TLR4-MyD88 BLA	CHOP UPR activ
O=C1Nc2cc(Cl)ccc2C1(N1CCNCC1)C(F)(F)F (stereo not drawn)	80*	4	7	1	-1	-2
CC(C)OC(=O)CC(=O)CSc1nc2c(cc1C#N)CCCC2	80*	-2	-15	6	-8	1
CC(C)CN(C(=O)COC(=O)CSc1ccc([N+](=O)[O-])cc1)C1CCS(=O)(=O)C1 (stereo not drawn)	.	0	-5	-3	.	2
c1cc(SSc2ccncc2)ccn1	.	-1	5	9	.	-1
Cc1nnc(NC(=O)c2nc(S(=O)(=O)Cc3ccccc3C)ncc2Cl)s1	.	-8	11	10	.	26
CSC(=O)NC12CC3CC(CC(C)(C3)C1)C2	78*	-1	5	10	-35	2
CC(=O)c1ccccc1NC(=O)Cn1c(=O)cnc2ccccc21	12	-1	-4	-2	6	-2
Cc1nc(N/N=C/c2ccccn2)sc1C	86*	.	.	.	2	.
CCOC(=O)c1cc(S(=O)(=O)Nc2ccc(OC)cc2OC)cn1C	.	-7	0	3	.	0
O=C1/C(=C/N(C(=O)c2ccco2)c2ccc(Br)cc2)Sc2ccccc21	90*	-6	-5	18	-15	-2
CCN(CC(N)=O)S(=O)(=O)c1ccc(F)cc1	10	-3	2	10	-11	0
CC(CC(=O)N1CCN(S(=O)(=O)c2ccc([N+](=O)[O-])cc2)CC1)c1ccccc1 (stereo not drawn)	.	0	-5	7	.	-1
Cc1[nH]n(-c2ccccc2)c(=O)c1/C=N/NC(=O)C(C)C	76*	8	-7	-1	-5	38
CCCCn1c(SCc2ccc(Cl)cc2)nc2c1c(=O)[nH]c(=O)n2C	82*	17	-7	-15	-4	1
CCOC(=O)C1=C[C@@H](c2ccccc2)N(S(=O)(=O)c2ccc(C)cc2)[C@H]1c1ccc(F)cc1	.	.	-24	.	.	.
Cc1cc(C)n(-c2ccc(C(=O)Nc3cc(S(=O)(=O)N(C)C)ccc3Cl)cc2)n1	17	-2	-7	0	-2	3
Cc1ccc(C2c3c(oc4ccccc4c3=O)C(=O)N2c2nnc(C(C)C)s2)o1 (stereo not drawn)	85*	3	14	5	17	-1
Cc1cccc(OCCn2nc(C(=O)O)c3ccccc3c2=O)c1	85*	-2	-11	5	6	-3
O=C(c1ccco1)n1nc(-c2ccccc2)nc1NCc1ccco1	81*	5	-3	-7	-6	4
Fc1ccccc1COc1cccc(/C=N/n2cnnc2)c1	72*	-2	-3	0	3	-2
C/C(=C\C(=O)c1ccc(C)cc1)Nc1cccc(O)c1	94*	1	-5	-6	3	1
Cc1cc(Nc2ccccc2)nn1C(=O)c1ccc(Cl)cc1	77*	-1	-2	2	3	4
COc1ccc2cc3c(N)nn(C(=O)Cc4ccccc4OC)c3nc2c1	81*	2	-2	1	5	-1
CCCCC[C@@H]1C=C(C(=O)O)[C@H](c2ccc(Br)cc2)N1S(=O)(=O)c1ccc(C)cc1	.	-1	-5	-7	.	-1
O=C1c2ccccc2-c2nnc(-c3ccccc3)cc21	73*	-8	-2	-6	2	-6
SMILES	CHOP inhibitor	XBP1 UPR activ	NOD2 RIPK2 PPI	TLR9-MyD88 inh	TLR4-MyD88 BLA	CHOP UPR activ
Cn1cc(C(=O)CCl)c2ccccc21	88*	.	-1	2	24	.
COc1ccc(CC2S/C(=N/N=C/c3ccc(O)cc3)NC2=O)cc1 (stereo not drawn)	2	2	2	-5	-12	5
CC1CCCN(C(=O)Cc2cn(Cc3cccc(Cl)c3)c3ccccc23)C1 (stereo not drawn)	76*	0	-2	-8	-8	-1
COc1ccccc1/C=C1\SC(=S)N(CC(=O)Nc2nnc(C)s2)C1=O	72*	-3	.	.	-4	-1
O=C1CC(c2ccccc2)CC(O)=C1C=NCCN1CCN(Cc2ccccc2)CC1 (stereo not drawn)	21	-1	-10	-5	.	-3
Cc1ccc(-n2c(O)c(/C=N/NC(=O)C3COc4ccccc4O3)c3ccccc3c2=O)cc1 (stereo not drawn)	35	1	11	15	9	0
O=C(Nc1ccc(F)cc1)N[C@H]1CC[C@H](CCNS(=O)(=O)c2cccc(Cl)c2)O[C@@H]1CO	.	.	10	.	.	.
Cc1ccc2c(c1)C(c1ccccc1)CC(=O)O2 (stereo not drawn)	-1	-1	15	-1	.	2
c1ccc(CCNc2ncnc3c2nnn3Cc2ccccc2)cc1	89*	1	-2	0	2	0
Fc1ccc(NC(=S)NCCc2ccc(Cl)cc2)cc1	25	1	-3	-6	7	4
CCCCc1nc(NCC2CCCO2)c(C#N)c2c1COC(C)(C)C2 (stereo not drawn)	86*	-5	7	6	-5	-2
O=C(CCN1C(=O)/C(=C\c2ccccc2)SC1=S)N1CCCCC1	.	-3	-8	6	.	8
COc1ccc(/C=C2/SC(=S)N(CCC(=O)O)C2=O)cc1	84*	-3	3	-7	-12	-7
Cc1cc(C)cc(N(CC(=O)N2CCN(c3ccccc3)CC2)S(=O)(=O)c2c(C)noc2C)c1	76*	-2	-2	9	-2	2
COc1ccc(-n2ncc3c(NCc4ccccn4)ncnc32)cc1	0	6	6	7	1	6
O=C(Cn1cnc2cc([N+](=O)[O-])ccc2c1=O)Nc1ccc(Br)cc1	6	-2	6	2	.	0
CCN1/C(=C\C(=S)Nc2ccccc2)Sc2ccccc21	-26	6	3	-1	4	4
c1ccc2c(c1)ncn2CCCOc1ccc2c(c1)CCC2	51	5	6	0	-12	2
CN(CC(=O)Nc1cccc(F)c1)C(=O)CN1C(=O)NC2(CCCC2)C1=O	.	-1	-3	-4	.	2
CCOc1ccc(OCCSc2nc3ccccc3o2)cc1	77*	-5	-17	-6	-11	-1
CC(O)C1CCC2C3CC[C@H]4CC(O)CCC4(C)C3CC3(OCCO3)C12C (stereo partly drawn)	-30	-2	3	0	-6	-1
